Measurements reported in ChEMBL document CHEMBL2163240, “Griseusins F and G, spiro-naphthoquinones from a tin mine tailings-derived alkalophilic Nocardiopsis species” (J Nat Prod, 2012).
In brackets after ≈: the same amount, converted by molar mass.

Key:
[1] = test system: Bacillus subtilis; experiment: Antibacterial activity against Bacillus subtilis after overnight incubation by agar well diffusion assay; assay type: functional
[2] = test system: Micrococcus luteus; experiment: Antibacterial activity against Micrococcus luteus after overnight incubation by agar well diffusion assay; assay type: functional
[3] = test system: Staphylococcus aureus; experiment: Antibacterial activity against Staphylococcus aureus ATCC 29213 after overnight incubation by agar well diffusion assay; assay type: functional
[4] = test system: HCT-116; experiment: Cytotoxicity against human HCT116 cells after 24 to 72 hrs by MTT assay; assay type: functional, cell-based
Procedure, shortened: (§1)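 Cells (from Kunming Medical University) seeded at 5 × 10^4 cells/mL, preincubated 24 h at 37 °C, then given graded concentrations of test chemical in DMSO; cisplatin as positive control. MTT staining after 24, 48 and 72 h, OD 492 nm versus negative control; IC50 = concentration giving 50% cell death, from concentration–viability plot.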

[5] = test system: CFPAC-1; experiment: Cytotoxicity against human CFPAC-1 cells after 24 to 72 hrs by MTT assay; assay type: functional, cell-based; procedure, shortened: as §1
[6] = test system: ACHN; experiment: Cytotoxicity against human ACHN cells after 24 to 72 hrs by MTT assay; assay type: functional, cell-based; procedure, shortened: as §1
[7] = Cytotoxicity against human MDA-MB-435S cells after 24 to 72 hrs by MTT assay; assay type: functional, cell-based; procedure, shortened: as §1
[8] = test system: B16; experiment: Cytotoxicity against mouse B16 cells after 24 to 72 hrs by MTT assay; assay type: functional, cell-based; procedure, shortened: as §1

Row | SMILES | MIC [1] | MIC [2] | MIC [3] | IC50 [4] | IC50 [5] | IC50 [6] | IC50 [7] | IC50 [8]
1 | O=C(O)c1cn(C2CC2)c2cc(N3CCNCC3)c(F)cc2c1=O [CIPROFLOXACIN] | 0.64 µg/mL (≈ 1.93 µM) | 1.19 µg/mL (≈ 3.59 µM) | 0.28 µg/mL (≈ 0.845 µM) |  |  |  |  | 
2 | CC(=O)C[C@]12C(=O)c3cccc(O)c3C(=O)[C@H]1[C@@]1(O[C@H](C)CC(=O)[C@H]1O)O[C@@H]1CC(=O)O[C@@H]12 [GRISEUSIN G] | 1.33 µg/mL (≈ 2.9 µM) | 1.47 µg/mL (≈ 3.21 µM) | 0.8 µg/mL (≈ 1.75 µM) | 580 nM | 420 nM | 460 nM | 690 nM | 370 nM
3 | CC(=O)C[C@]12C(=O)c3cccc(O)c3C(=O)[C@H]1[C@@]1(O[C@H](C)C[C@H](O)[C@H]1O)O[C@@H]1CC(=O)O[C@@H]12 [GRISEUSIN F] | 1.65 µg/mL (≈ 3.58 µM) | 1.27 µg/mL (≈ 2.76 µM) | 0.91 µg/mL (≈ 1.98 µM) | 700 nM | 640 nM | 550 nM | 820 nM | 430 nM
